Where “and” joins values, the source holds several entries; their conditions need not be identical. Equal entries are not always repeated. Calls of active or inactive are those of the source. No cut-off for these calls is given here.
How the values were obtained:
[1] = target: T1, Vitamin D3 receptor (Homo sapiens) (UniProt P11473); assay: Induction of differentiation of human HL60 promyelocytes to monocytes; format: functional
T1 sequence (whole entry): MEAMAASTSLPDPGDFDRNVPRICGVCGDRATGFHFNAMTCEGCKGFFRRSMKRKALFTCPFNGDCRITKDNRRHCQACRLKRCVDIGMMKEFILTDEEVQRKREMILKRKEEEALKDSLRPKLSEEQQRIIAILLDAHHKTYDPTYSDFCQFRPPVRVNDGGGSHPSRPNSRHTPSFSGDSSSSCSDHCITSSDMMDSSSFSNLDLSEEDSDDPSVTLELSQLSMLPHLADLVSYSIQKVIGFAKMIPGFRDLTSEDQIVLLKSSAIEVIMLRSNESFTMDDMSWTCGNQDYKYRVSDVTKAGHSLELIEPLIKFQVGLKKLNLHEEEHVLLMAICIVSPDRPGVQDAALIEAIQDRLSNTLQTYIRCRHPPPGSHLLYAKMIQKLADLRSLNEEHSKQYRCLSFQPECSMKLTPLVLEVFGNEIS

[2] = target: T2, Vitamin D3 receptor (Rattus norvegicus) (UniProt P13053); assay: Induction of vitamin D mediated transactivation in rat ROS17/2.8 cell luciferase assay; format: functional
T2 sequence (whole entry): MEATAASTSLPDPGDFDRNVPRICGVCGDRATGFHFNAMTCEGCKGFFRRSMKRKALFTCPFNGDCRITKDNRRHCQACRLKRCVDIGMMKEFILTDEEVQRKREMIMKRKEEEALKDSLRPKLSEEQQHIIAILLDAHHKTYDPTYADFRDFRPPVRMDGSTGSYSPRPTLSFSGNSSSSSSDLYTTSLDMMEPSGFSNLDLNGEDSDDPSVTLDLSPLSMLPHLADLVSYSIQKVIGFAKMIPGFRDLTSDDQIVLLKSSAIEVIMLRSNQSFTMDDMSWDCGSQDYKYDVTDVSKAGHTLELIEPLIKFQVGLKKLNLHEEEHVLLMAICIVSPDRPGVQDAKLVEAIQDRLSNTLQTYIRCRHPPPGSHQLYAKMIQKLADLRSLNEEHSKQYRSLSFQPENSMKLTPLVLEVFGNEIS
How it was run: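 ROS 17/2.8 cells stably carrying a 24-hydroxylase promoter-luciferase reporter were dosed over a concentration range. Luciferase was measured by luminometer 16 h later.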

Rattus norvegicus [3] = assay: Calcium mobilization in vitamin D deficient ip dosed Sprague-Dawley rat bone; format: functional, organism-based
How it was run: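 Rats depleted of vitamin D and kept on 0.02% Ca diet; four consecutive daily ip doses in 0.1 mL 1,2-propanediol/ethanol (95:5). Serum drawn 24 h after last dose; calcium by atomic absorption with 0.1% lanthanum chloride; rise in serum calcium taken as bone calcium mobilization.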

Rattus norvegicus [4] = assay: Calcium mobilization in vitamin D deficient ip dosed Sprague-Dawley rat
Mus musculus = assay: Increase of calcium level in po dosed CD1 mouse serum; format: functional, organism-based
How it was run: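 Female CD-1 mice, 6-7 weeks, on 0.47% Ca diet, acclimated 5-7 days. Single gastric gavage dose formulated in Neobee oil with 5% ethanol at 4 mL/kg. Serum calcium measured by atomic absorption at several timepoints after dosing, including day 3.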

Row | SMILES | ED50 [1] | ED50 [2] | Activity (Rattus norvegicus [3]) | Activity (Rattus norvegicus [4]) | Activity (Mus musculus)
1 | C[C@H](CCCC(C)(C)O)C1CCC2/C(=C/C=C3C[C@@H](O)C(=CCCO)[C@H](O)C3)CCC[C@@]21C (stereo partly drawn) | 3 nM and 1.3 nM | 0.042 nM | Active | Active | Active
2 | COCOCCC=C1[C@H](O)CC(=C/C=C2\CCC[C@@]3(C)C2CCC3[C@H](C)CCCC(C)(C)O)C[C@H]1O (stereo partly drawn) | 4.7 nM | 3.8 nM | Active | Active | Active
3 | C[C@@H](CCCC(C)(C)O)C1CCC2/C(=C/C=C3C[C@@H](O)C(=CCCO)[C@H](O)C3)CCC[C@@]21C (stereo partly drawn) |  | 0.0065 nM | Active | Active | 
